The results in this text go back to ChEMBL document CHEMBL4842335, “Discovery of penipanoid C-inspired 2-(3,4,5-trimethoxybenzoyl)quinazolin-4(3H)-one derivatives as potential anticancer agents by inhibiting cell proliferation and inducing apoptosis in hepatocellular carcinoma cells” (Eur J Med Chem, 2021).

pIC50: −log10 of the molar value. The source made the active and inactive calls. The rule behind the calls is not given here.

The test system of series [1] is HepG2. The series is described as follows: Induction of apoptosis in human HepG2 cells assessed as live cells at 3.2 uM incubated for 48 hrs by Annexin V and dead cell assay kit (reference value: 93.90%). The format is functional. In a few lines: (§1)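 HepG2 cells were grown in DMEM and exposed to 0, 0.8, 1.6 or 3.2 µM test agent or DMSO vehicle for 48 h. Apoptosis was then read on a Muse cell analyzer using an Annexin V & Dead Cell kit, which separates live, early apoptotic, late apoptotic and dead populations. The figure legend gives n = 3 with SEM.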

For series [2], the system named is HepG2. The series is described as follows: Induction of apoptosis in human HepG2 cells assessed as early apoptotic cells at 0.8 uM incubated for 48 hrs by Annexin V and dead cell assay kit (reference value: 4.55%). The format is functional. In a few lines: as §1
Series [3] concerns HepG2. The series is described as follows: Antitumor activity against human HepG2 cells xenografted in BALB/c mouse assessed as tumor growth inhibition at 4 mg/kg, ip relative to control. The format is functional. To be noted: read-out: TGI. In a few lines:
(§2)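 Female BALB/c nude mice (14–17 g) given HepG2 s.c. (1×10⁶/mouse); at 100–200 mm³ tumours, randomised to 3 groups of 5. Daily i.p. dosing at 4 or 8 mg/kg for 20 days; vehicle 15% N-methylpyrrolidone/25% Solutol HS-15/60% saline. Caliper volume twice weekly, TV = width² × length/2; inhibition from volume change versus vehicle group.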

Series [4] has as its system Bel-7402. The series is described as follows: Cytotoxicity against human Bel-7402 cells assessed as inhibition of proliferation incubated for 72 hrs by MTT assay. The format is functional, cell-based. To be noted: Bel-7402, 72 h. The method, boiled down:
(§3)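 Cells plated at 3×10³/well, grown overnight in DMEM + 10% FBS, then exposed to compounds (DMSO stocks; 0.1% DMSO negative control) for 72 h at 37 °C. MTT (5 mg/mL in PBS, added at 10%) for 4 h, formazan dissolved in DMSO, A570 read. Inhibition = (Ac−As)/(Ac−Ab)×100; IC50 by calculator; ≥3 independent repeats.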

Series [5] has as its system Bel-7402. The series is described as follows: Induction of cell cycle arrest in human Bel-7402 cells assessed as accumulation at G1 phase at 0.8 uM incubated for 48 hrs by flow cytometry (reference value: 46.32%). It is filed as functional.
A further series concerns NCI-H1299. The series is described as follows: Cytotoxicity against human NCI-H1299 cells assessed as inhibition of proliferation incubated for 72 hrs by MTT assay. The format is functional, cell-based. The note with it: NCI-H1299, 72 h. The method, boiled down:
as §3

In series [6] the test system is Bel-7402. Nature of the series: Induction of cell cycle arrest in human Bel-7402 cells assessed as accumulation at S phase at 1.6 uM incubated for 48 hrs by flow cytometry (reference value: 28.48%). The format is functional.
In series [7] the test system is HepG2. Nature of the series: Antitumor activity against human HepG2 cells xenografted in BALB/c mouse assessed as tumor growth inhibition at 8 mg/kg, ip relative to control. The note with it: read-out: TGI. It is filed as functional. In a few lines: as §2
Series [8] has as its system HepG2. The series is described as follows: Induction of apoptosis in human HepG2 cells assessed as early apoptotic cells at 3.2 uM incubated for 48 hrs by Annexin V and dead cell assay kit (reference value: 4.55%). The format is functional. In a few lines:
as §1

Series [9] has as its system HepG2. Nature of the series: Cytotoxicity against human HepG2 cells assessed as inhibition rate at 2.5 uM incubated for 72 hrs by MTT assay relative to control. It is filed as functional. The method, boiled down:
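HepG2 exposed to each compound at 2.5 µM-range single concentration for 72 h at 37 °C after overnight attachment in DMEM + 10% FBS; 0.1% DMSO control. MTT 4 h, DMSO solubilisation, A570; inhibition rate = (Ac−As)/(Ac−Ab)×100.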

Series [10] deals with HepG2. Nature of the series: Induction of cell cycle arrest in human HepG2 cells assessed as accumulation at S phase at 0.8 uM incubated for 48 hrs by flow cytometry (reference value: 28.23%). It is filed as functional. In a few lines: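 HepG2 treated 48 h with 0, 0.8 or 1.6 µM (DMSO control); phase distribution by flow cytometry using a cell cycle and apoptosis kit; mean with SD, n = 3.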

A short description of series [11]: Toxicity in BALB/c mouse xenografted with human HepG2 cells at 4 to 8 mg/kg, ip relative to control. It is filed as organism-based. The note with it: in vivo, dose 4-8 mg/kg. The method, boiled down: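 Female BALB/c nude mice (14–17 g) carrying s.c. HepG2 xenografts (100–200 mm³), 5 per group. Dosed i.p. daily for 20 days at 4 or 8 mg/kg in 15% N-methylpyrrolidone/25% Solutol HS-15/60% saline, with vehicle controls. Body weight tracked over the treatment.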

A short description of series [12]: Selectivity index, ratio of IC50 for human LO2 cells to IC50 for human HepG2 cells. The format is toxicity. To be noted: LO2 cells versus HepG2 cells, read-out: Selectivity Index.
Series [13] concerns HepG2. The series is described as follows: Inhibition of colony formation in human HepG2 cells at 1.6 to 3.2 uM measured after 10 days by crystal violet staining based assay relative to control. It is filed as functional, cell-based. To be noted: dose 1.6-3.2 µM, time 10.0 day. The method, boiled down: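 1000 cells/well seeded, attached overnight in DMEM + 10% FBS, then grown 10 days at 37 °C, 5% CO₂ with 0, 0.2, 0.4, 0.8, 1.6 or 3.2 µM. Fixed in 4% paraformaldehyde 15 min, stained 0.1% crystal violet 30 min, colonies counted; formation rate relative to solvent control.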

The target of series [14] is Serine/threonine-protein kinase AKT (Homo sapiens) (UniProt P31751+Q9Y243+P31749). Nature of the series: Inhibition of Akt phosphorylation in human HepG2 cells incubated for 48 hrs by Western blot analysis. The note with it: dose 1.6-3.2 µM. The format is cell-based. In a few lines: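 HepG2 treated 48 h with 0, 1.6 or 3.2 µM; lysates run on 12.5% SDS-PAGE, PVDF transfer, primary antibodies (AKT, p-AKT, ERK1/2, p-ERK1/2; 1:1000) overnight at 4 °C, HRP secondaries 1 h, chemiluminescence. Phosphorylation quantified relative to untreated control set to 1; SD, n = 3.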

In series [15] the test system is HepG2. The series is described as follows: Induction of apoptosis in human HepG2 cells assessed as dead cells at 1.6 uM incubated for 48 hrs by Annexin V and dead cell assay kit (reference value: 0.55%). It is filed as functional. The method, boiled down:
as §1

In series [16] the test system is HepG2. Nature of the series: Induction of apoptosis in human HepG2 cells assessed as dead cells at 0.8 uM incubated for 48 hrs by Annexin V and dead cell assay kit (reference value: 0.55%). The format is functional. In a few lines:
as §1

The test system of series [17] is HepG2. The series is described as follows: Induction of apoptosis in human HepG2 cells assessed as live cells at 0.8 uM incubated for 48 hrs by Annexin V and dead cell assay kit (reference value: 93.90%). The format is functional. The method, boiled down: as §1
Series [18] has as its system Bel-7402. Nature of the series: Induction of cell cycle arrest in human Bel-7402 cells assessed as accumulation at S phase at 0.8 uM incubated for 48 hrs by flow cytometry (reference value: 28.48%). The format is functional.
The subject of series [19] is HepG2. Nature of the series: Induction of apoptosis in human HepG2 cells assessed as live cells at 1.6 uM incubated for 48 hrs by Annexin V and dead cell assay kit (reference value: 93.90%). The format is functional. The method, boiled down:
as §1

Series [20] concerns HepG2. The series is described as follows: Induction of cell cycle arrest in human HepG2 cells assessed as accumulation at G1 phase at 1.6 uM incubated for 48 hrs by flow cytometry (reference value: 46.88%). The format is functional.
The test system of a further series is L02. Nature of the series: Cytotoxicity against human L-O2 cells assessed as inhibition of proliferation incubated for 72 hrs by MTT assay. The format is cell-based. To be noted: L02, 72 h.
Series [21] has as its system Bel-7402. Nature of the series: Induction of cell cycle arrest in human Bel-7402 cells assessed as accumulation at G2/M phase at 1.6 uM incubated for 48 hrs by flow cytometry (reference value: 25.20%). It is filed as functional.

Serine/threonine-protein kinase AKT (Homo sapiens), sequence (P31749 whole entry, looked up): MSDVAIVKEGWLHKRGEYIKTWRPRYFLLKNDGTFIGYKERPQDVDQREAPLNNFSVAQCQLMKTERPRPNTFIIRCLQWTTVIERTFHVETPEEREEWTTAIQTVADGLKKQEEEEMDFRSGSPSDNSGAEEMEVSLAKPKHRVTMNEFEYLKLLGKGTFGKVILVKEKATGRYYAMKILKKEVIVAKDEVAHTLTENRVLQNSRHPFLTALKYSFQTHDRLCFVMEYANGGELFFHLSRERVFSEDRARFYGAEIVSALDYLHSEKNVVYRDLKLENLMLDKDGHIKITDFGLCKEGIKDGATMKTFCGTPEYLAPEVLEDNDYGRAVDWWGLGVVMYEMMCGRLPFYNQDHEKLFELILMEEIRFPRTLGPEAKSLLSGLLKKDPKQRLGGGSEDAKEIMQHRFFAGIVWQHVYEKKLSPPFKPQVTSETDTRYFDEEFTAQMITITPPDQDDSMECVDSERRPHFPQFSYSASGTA
Serine/threonine-protein kinase AKT (Homo sapiens), sequence (P31751 whole entry, looked up): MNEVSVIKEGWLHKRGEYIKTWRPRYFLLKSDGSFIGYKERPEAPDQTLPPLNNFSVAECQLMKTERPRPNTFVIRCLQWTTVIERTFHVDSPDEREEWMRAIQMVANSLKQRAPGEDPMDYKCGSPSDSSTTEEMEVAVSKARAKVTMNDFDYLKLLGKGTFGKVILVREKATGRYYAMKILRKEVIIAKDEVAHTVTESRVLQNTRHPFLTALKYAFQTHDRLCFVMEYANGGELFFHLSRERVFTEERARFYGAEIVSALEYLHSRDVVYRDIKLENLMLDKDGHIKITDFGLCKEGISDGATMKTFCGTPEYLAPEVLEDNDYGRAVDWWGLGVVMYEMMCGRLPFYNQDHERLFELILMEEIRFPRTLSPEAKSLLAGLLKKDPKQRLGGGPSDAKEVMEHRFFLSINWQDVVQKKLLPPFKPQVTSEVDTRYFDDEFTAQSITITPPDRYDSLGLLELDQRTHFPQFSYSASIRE
Serine/threonine-protein kinase AKT (Homo sapiens), sequence (Q9Y243 whole entry, looked up): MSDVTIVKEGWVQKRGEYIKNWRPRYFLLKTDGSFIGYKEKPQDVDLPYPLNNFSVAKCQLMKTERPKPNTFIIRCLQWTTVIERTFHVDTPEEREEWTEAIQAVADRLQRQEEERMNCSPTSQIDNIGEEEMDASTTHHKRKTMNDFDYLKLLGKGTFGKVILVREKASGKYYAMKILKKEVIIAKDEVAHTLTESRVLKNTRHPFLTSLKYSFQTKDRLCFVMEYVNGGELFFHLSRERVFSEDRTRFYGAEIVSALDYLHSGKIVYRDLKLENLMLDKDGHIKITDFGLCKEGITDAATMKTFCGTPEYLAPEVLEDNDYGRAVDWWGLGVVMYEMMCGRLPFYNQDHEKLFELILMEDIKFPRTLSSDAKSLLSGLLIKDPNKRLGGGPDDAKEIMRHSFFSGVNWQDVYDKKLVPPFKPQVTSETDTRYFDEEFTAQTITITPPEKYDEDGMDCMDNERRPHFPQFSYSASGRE

Turning to `COc1cc(C(=O)c2nc3ccccc3c(=O)[nH]2)cc(OC)c1OC`, the Activity is recorded as 53.2% with HepG2 [1]; 5.8% with HepG2 [2]; 39.2% in the series with Bel-7402 [5]; 34.5% with Bel-7402 [6]; 22.1% with HepG2 [8]; 33.43% with HepG2 [10]. In addition, the Activity result in [11] is given as “Non-Toxic”; with HepG2 [15], 0.95%; in the series with HepG2 [16] it was 0.45%; in the series on HepG2 [17], 91.75%; with Bel-7402 [18] it was 33.11%; with HepG2 [19], 80.65%. The results for the Activity in the series with HepG2 [20] and in the series with Bel-7402 [21] were 29.17% and 32.43%, respectively. The inhibition in vivo at 4 mg/kg with HepG2 [3] was determined as 19.1%. Besides, the pIC50 in the series with Bel-7402 [4] was 5.77; in the series with NCI-H1299, 4.86; with L02, 5.22. Moreover, the inhibition in vivo at 8 mg/kg with HepG2 [7] was 67.6%. For the same compound, the inhibition at 2.5 µM with HepG2 [9] is 73%. In addition, the selectivity ratio in series [12] was 4.9. In the series with HepG2 [13], the inhibition result is “Active”. Besides, in [14], the inhibition result was “Dose-Dependent Effect”.
